Reference: ChEMBL document CHEMBL1131058, “Studies on quinazolines and 1,2,4-benzothiadiazine 1,1-dioxides. 8.1, 2 synthesis and pharmacological evaluation of tricyclic fused quinazolines and 1,2,4-benzothiadiazine 1,1-dioxides as potential alpha1-adrenoceptor antagonists” (J Med Chem, 1998)

Experiments:
[1] = biological target: T1, Alpha-2A adrenergic receptor (Homo sapiens, UniProt P08913); assay: Compound is evaluated for binding affinity towards Alpha-2A adrenergic receptor using [3H]MK912
T1 sequence (P08913 whole entry): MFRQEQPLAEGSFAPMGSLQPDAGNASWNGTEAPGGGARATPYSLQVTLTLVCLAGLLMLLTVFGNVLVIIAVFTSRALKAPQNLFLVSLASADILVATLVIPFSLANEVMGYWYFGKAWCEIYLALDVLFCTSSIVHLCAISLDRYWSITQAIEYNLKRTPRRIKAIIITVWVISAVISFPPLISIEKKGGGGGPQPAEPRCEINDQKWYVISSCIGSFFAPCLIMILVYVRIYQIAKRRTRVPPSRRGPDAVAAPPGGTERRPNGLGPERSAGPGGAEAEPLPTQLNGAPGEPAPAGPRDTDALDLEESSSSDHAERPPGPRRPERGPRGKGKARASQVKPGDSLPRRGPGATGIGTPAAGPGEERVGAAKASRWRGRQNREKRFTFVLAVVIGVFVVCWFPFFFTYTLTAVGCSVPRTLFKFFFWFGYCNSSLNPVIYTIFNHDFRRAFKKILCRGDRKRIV

[2] = biological target: Serotonin 2 (5-HT2) receptor (Rattus norvegicus, UniProt P30994+P08909+P14842); assay: Compound is evaluated for binding affinity towards 5-hydroxytryptamine 2 receptor using [3H]ketanserin in rat brain; type: tissue-based
Outline: (§1)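 Contract radioligand competition binding. Sources: 5-HT1 and 5-HT1A in rat brain cortex; 5-HT2 and σ2 in rat brain; σ in guinea pig brain; D2, rhD2 and rhD3 in CHO cells with [³H]spiperone; H1 in guinea pig lung with [³H]pyrilamine. Inhibition constants reported; no constant given where inhibition at 10 µM was below 50%.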

[3] = biological target: D(3) dopamine receptor (Homo sapiens, UniProt P35462); assay: Compound is evaluated for binding affinity towards recombinant human Dopamine receptor D3 using [3H]spiperone in CHO cells at 10 uM; type: cell-based
Sequence of D(3) dopamine receptor (P35462 whole entry): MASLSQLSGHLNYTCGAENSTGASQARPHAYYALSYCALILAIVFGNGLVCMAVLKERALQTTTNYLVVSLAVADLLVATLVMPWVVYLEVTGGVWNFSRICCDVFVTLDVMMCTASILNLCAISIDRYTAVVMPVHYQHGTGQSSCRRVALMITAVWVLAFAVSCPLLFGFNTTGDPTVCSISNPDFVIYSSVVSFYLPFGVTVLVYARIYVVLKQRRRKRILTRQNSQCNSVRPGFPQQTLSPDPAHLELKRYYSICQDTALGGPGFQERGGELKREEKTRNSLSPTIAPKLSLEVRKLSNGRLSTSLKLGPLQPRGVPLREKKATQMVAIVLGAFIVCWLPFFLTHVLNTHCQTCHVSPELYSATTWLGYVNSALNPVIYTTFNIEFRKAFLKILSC
Outline: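 Single-concentration screen at 10 µM in contract radioligand binding assays. Records whether inhibition of specific radioligand binding stayed below 50%.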

[4] = biological target: T2, Alpha-2B adrenergic receptor (Homo sapiens, UniProt P18089); assay: Compound is evaluated for binding affinity towards Alpha-2B adrenergic receptor using [3H]yohimbine
T2 sequence (P18089 whole entry): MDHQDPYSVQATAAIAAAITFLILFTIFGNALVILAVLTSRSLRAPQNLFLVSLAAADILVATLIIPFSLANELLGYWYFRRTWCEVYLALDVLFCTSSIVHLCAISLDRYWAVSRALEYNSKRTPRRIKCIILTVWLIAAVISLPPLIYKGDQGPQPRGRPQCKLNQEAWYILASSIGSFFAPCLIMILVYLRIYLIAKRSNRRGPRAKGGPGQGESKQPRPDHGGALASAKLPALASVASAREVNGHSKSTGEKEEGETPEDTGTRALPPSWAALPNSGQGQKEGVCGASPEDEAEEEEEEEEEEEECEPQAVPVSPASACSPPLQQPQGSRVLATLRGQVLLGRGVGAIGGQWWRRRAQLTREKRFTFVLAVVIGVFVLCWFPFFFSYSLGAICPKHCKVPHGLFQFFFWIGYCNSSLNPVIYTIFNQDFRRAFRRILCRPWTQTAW

[5] = biological target: T3, 5-hydroxytryptamine receptor 1A (Rattus norvegicus, UniProt P19327); assay: Compound is evaluated for binding affinity towards 5-hydroxytryptamine 1A receptor using [3H]-8-OH- -DPAT in rat brain cortex; type: tissue-based
T3 sequence (P19327 whole entry): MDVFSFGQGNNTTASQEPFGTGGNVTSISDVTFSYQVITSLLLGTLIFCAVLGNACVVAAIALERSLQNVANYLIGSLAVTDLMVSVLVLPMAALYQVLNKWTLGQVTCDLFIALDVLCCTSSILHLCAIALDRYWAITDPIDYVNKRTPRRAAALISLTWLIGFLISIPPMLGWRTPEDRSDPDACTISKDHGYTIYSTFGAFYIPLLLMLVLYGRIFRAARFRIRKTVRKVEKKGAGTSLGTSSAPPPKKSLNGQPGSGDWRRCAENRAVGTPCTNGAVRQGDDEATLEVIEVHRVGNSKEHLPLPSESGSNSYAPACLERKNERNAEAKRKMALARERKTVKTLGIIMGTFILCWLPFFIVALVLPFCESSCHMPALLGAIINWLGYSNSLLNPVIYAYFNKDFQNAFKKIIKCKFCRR
Outline: as §1

Row | Ki [1] [nM] | Structure (SMILES) | Ki [2] [nM] | inhibition [3] [%] | Ki [4] [nM] | Ki [5] [nM]
1 | 3000 | COc1ccccc1N1CCN(C[C@@H]2CN=C3c4ccccc4N=C(SC)N32)CC1 |  |  |  | 
2 |  | Oc1nc2ccccc2c2ncc(CN3CCN(c4ccccc4Cl)CC3)n12 | 114 | < 50 |  | 
3 | 444 | COc1ccccc1N1CCN(C[C@H]2CN=C3c4ccccc4NC(=O)N32)CC1 |  |  | 116 | 
4 |  | COc1ccccc1N1CCN(C[C@@H]2CN=C3c4ccccc4NC(=O)N32)CC1 |  |  | 9300 | 
5 | 872 | COc1ccccc1N1CCN(C[C@H]2CN=C3c4ccccc4N=C(SC)N32)CC1 |  |  | 376 | 
6 |  | COc1ccccc1N1CCN(Cc2cn3c(O)nc4ccccc4c3n2)CC1 | 3580 | < 50 |  | 
7 |  | COc1ccccc1N1CCN(Cc2cnc3c4ccccc4nc(O)n23)CC1 | 514 | < 50 |  | 4000
8 |  | COc1ccccc1N1CCN(CC2CN=C3c4ccccc4N=C(SC)N32)CC1 (centres undefined) | 168 |  |  | 237

Row | Structure (SMILES) | Ki [1] [nM] | Ki [2] [nM] | inhibition [3] [%] | Ki [4] [nM] | Ki [5] [nM]
9 | COc1ccccc1N1CCN(CC2CN3C(=O)Nc4ccccc4C3=N2)CC1 (centres undefined) | 547 | 369 |  | 253 | 238
